Screening data as filed in PubChem BioAssay.
NadD block: NadD (S. aureus) enzyme inhibition; purified NadD enzyme, colorimetric absorbance read-out; inhibition, % at 20 µM; 0.78% of 360,000 active; AID 602399; in the data active = inhibition above about 26%
XiGFP reactiv: X-chromosome reactivation activator; XiGFP mouse fibroblasts, % GFP-positive cells imaging, 3 d; cells co-treated with 5-aza-dC sensitizer; scaled so ellipticine positive control = 100%; activation, % at 7.58 µM; 0.055% of 360,000 active; AID 743238;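 active = mean normalized replicate activation at least 10% and every replicate at or above 10%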
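System: XiGFP fibroblasts, SV40-immortalized. Medium: DMEM plus 5-aza-dC sensitizer. Doses: single point. Timing: 3 d treatment, 15 min room-temperature fixation. Control set: ellipticine 6 µM.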
Rin1-Abl PPI inh: inhibitors of human Rin1-Abl protein interaction | inhibition, % at 7.35 µM | TR-FRET Rin1/Abl binding, biochemical | P00519+Q13671 | 0.4% of 360,000 active; in the data active = inhibition above about 5%, passing the limit was not always enough
ABHD5-PLIN5 inh: blocks binding of human ABHD5 to perilipin-5; Split G. princeps luciferase complementation, luminescence, 4 h; 0.78% of 360,000 active; inhibition, % at 4 µM; Q00G26+Q8WTS1; AID 602281;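 active = inhibition above the mean inhibition across every tested compound plus 3 SD, cut at about 22% in these data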
Target sequence (Q00G26 whole entry, looked up): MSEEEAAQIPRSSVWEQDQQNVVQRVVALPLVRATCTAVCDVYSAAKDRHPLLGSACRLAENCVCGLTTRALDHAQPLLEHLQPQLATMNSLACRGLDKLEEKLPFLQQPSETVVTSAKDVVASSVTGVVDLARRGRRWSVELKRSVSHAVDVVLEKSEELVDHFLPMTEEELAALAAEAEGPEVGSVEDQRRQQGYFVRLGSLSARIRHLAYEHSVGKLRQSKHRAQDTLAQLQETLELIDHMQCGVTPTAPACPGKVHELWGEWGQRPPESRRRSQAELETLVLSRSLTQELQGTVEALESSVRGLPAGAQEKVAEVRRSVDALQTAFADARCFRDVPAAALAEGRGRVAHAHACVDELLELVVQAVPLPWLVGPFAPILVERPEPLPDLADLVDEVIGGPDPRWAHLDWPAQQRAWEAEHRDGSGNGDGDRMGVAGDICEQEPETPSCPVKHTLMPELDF
Target sequence (Q8WTS1 whole entry, looked up): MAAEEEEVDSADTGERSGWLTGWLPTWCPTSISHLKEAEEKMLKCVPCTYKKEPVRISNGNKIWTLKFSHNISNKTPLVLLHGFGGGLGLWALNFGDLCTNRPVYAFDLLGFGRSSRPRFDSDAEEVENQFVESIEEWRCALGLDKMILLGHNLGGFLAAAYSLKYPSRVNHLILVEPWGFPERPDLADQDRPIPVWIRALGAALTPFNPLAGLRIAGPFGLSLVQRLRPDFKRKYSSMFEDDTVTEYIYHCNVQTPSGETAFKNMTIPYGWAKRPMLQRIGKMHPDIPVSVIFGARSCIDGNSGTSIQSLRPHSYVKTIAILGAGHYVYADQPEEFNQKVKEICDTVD
Rpn11 inh: inhibitors of human proteasome Rpn11. 0.59% of 360,000 active. inhibition, % at 20 µM. human 26S proteasome, Ub4-pepOG fluorescence polarization; 20S core pre-blocked with epoxomicin. O00487;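 active = inhibition at 20 µM, scaled to each plate's controls, above about 33%, limit read from the data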
Rin1 Abl conf: confirmation of inhibitors of human Rin1-Abl interaction | shares compounds with Rin1-Abl PPI inh | TR-FRET Rin1-Abl binding, purified proteins | inhibition, % at 7.35 µM | 49% of 1,300 active | AID 602124
GFP quencher: counter-screen for Rin1-Abl inhibitors: GFP fluorescence quenchers. shares compounds with Rin1-Abl PPI inh. inhibitors/quenchers counterscreen. inhibition, % at 6.75 µM. AID 602125. 8.5% of 1,300 active;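 also: ABL1-eGFP fusion protein alone without its partner RIN1-SBP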
GFP quench dose: quenches GFP in dose response, Rin1-Abl counter-screen | IC50, µM | GFP fluorescence interference/quenching counterscreen | shares compounds with Rin1-Abl PPI inh | 230 tested, under 10 active | AID 602182; call rule not given here;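 also: ABL1-eGFP fusion protein alone without its RIN1 binding partner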
Large screens that a line does not name were inactive (follow-up assays come after a bar, where shown). Hits are enriched below; roughly 1.9% of the tested compounds scored in any of these assays. Rule as the data show it, unless noted: active = inhibition above about 6.5%; inactive = the rest.

COc1ccc2nc(Nc3nc(C)c(CCC(C)C)c(=O)[nH]3)nc(C)c2c1	Rin1-Abl PPI inh 8.2 (no result: XiGFP reactiv) | Rin1 Abl conf inactive | GFP quencher inactive
COCCN=c1scc(-c2cccs2)n1/N=C/c1ccc(O)c(O)c1O	Rin1-Abl PPI inh 13 | Rin1 Abl conf 11 | GFP quencher 10
CN(C(=O)c1ccc(NC(=O)Cc2ccc(NC(=O)C3CCN(C(=O)C4CCC4)CC3)cc2)cc1)C1CC1	Rin1-Abl PPI inh 37 | Rin1 Abl conf 62 | GFP quencher inactive
Oc1ccc(CN2CCc3ccccc3C2)c2cccnc12	Rin1-Abl PPI inh 28 (no result: XiGFP reactiv) | Rin1 Abl conf 7.6 | GFP quencher inactive
CC1CCN(c2ccc3c(c2)S(=O)(=O)c2cccc(C(=O)NCc4ccc(F)cc4)c2C3=O)CC1	none
COC(C(=O)C(O)C(C)O)C1Cc2cc3cc(OC4CC(OC5CC(O)C(O)C(C)O5)C(O)C(C)O4)c(C)c(O)c3c(O)c2C(=O)C1OC1CC(OC2CC(OC3CC(O)C(OC)C(C)O3)C(O)C(C)O2)C(O)C(C)O1 (stereo not drawn)	Rin1-Abl PPI inh 13 | Rin1 Abl conf inactive | GFP quencher inactive
Cc1cc(C)c(NC(=O)COC(=O)c2cccc3c2C(=O)c2ccccc2C3=O)c(C)c1	none
COc1ccc(CN(C)C[C@@H]2Oc3ccc(NS(=O)(=O)c4cccs4)cc3CC(=O)N([C@@H](C)CO)C[C@H]2C)cc1	none (no result: NadD block, Rin1-Abl PPI inh, ABHD5-PLIN5 inh, Rpn11 inh)
CC(C)(C)n1ncc2c(=O)n(Cc3cccc(Cl)c3)cnc21	Rin1-Abl PPI inh 7.6 | Rin1 Abl conf inactive | GFP quencher inactive
CC12CCC(=O)N1C(C(=O)Nc1nnc(SCc3ccccc3F)s1)CS2 (stereo not drawn)	Rin1-Abl PPI inh 32 | Rin1 Abl conf 52 | GFP quencher inactive | GFP quench dose inactive
COc1ccc(NC(=O)N2CCC3(CC2)CN(CC2CC2)[C@H](CO)c2c3c3ccc(OC)cc3n2C)cc1	none (no result: NadD block, Rin1-Abl PPI inh, ABHD5-PLIN5 inh, Rpn11 inh)
O=C(OCCc1cc2ccccc2c(=O)o1)N1CCOCC1	Rin1-Abl PPI inh 11.6 | Rin1 Abl conf inactive | GFP quencher inactive
Cc1cc2cc3c(cc2nc1SCC(=O)N1c2ccccc2CC1C)OCO3 (stereo not drawn)	none (no result: XiGFP reactiv)
CCN(CC)S(=O)(=O)c1ccc(C)c(C)c1	none (no result: XiGFP reactiv)
CC(=O)N1c2ccc(S(=O)(=O)N3CCC(C(=O)NCCc4ccc(Cl)cc4)CC3)cc2CC1C (stereo not drawn)	Rin1-Abl PPI inh 9.8 | Rin1 Abl conf inactive | GFP quencher inactive
CCOC(=O)N1CCC(N2C(=O)c3ccccc3C2Nc2ccc(S(=O)(=O)N(CC)CC)cc2)CC1 (stereo not drawn)	Rin1-Abl PPI inh 11 | Rin1 Abl conf 10 | GFP quencher inactive
O=C(/C=C/c1ccc(O)c(O)c1)OC1C(O)CC(OC(=O)/C=C/c2ccc(O)c(O)c2)(C(=O)O)CC1O (stereo not drawn)	Rin1-Abl PPI inh 23.2 | Rin1 Abl conf 30.9 | GFP quencher inactive | GFP quench dose inactive
CCn1c(CCc2ccccc2)nnc1SCC(N)=O	Rin1-Abl PPI inh 6.9 | Rin1 Abl conf inactive | GFP quencher inactive
CCc1ccc(NC(=O)CC2C(=O)N(c3ccc(C)cc3)C(=O)N2CCc2ccncc2)cc1 (stereo not drawn)	none
COCc1nnc(NC(=O)c2ccc(S(=O)(=O)N3CCCc4ccccc43)cc2)o1	none
CCCC(=O)Nc1ccc2c(c1)OC[C@H](C)N(CCc1ccccc1)C[C@@H](C)[C@@H](OC)CN(C)C2=O	none (no result: NadD block, Rin1-Abl PPI inh, ABHD5-PLIN5 inh, Rpn11 inh)
CC1=NN(c2nc(-c3ccc(C)cc3)cs2)C(=O)C1N=Nc1ccccc1O (stereo not drawn)	none
Cc1ccc(NC2CCCN(C(=O)c3cc4ncccn4n3)C2)cc1C (stereo not drawn)	Rin1-Abl PPI inh 37.0 | Rin1 Abl conf inactive | GFP quencher inactive
CN(C(=O)c1ccc(NC(=O)Cc2cccc(NC(=O)C3CCN(C(=O)C4CCCC4)CC3)c2)cc1)C1CC1	Rin1-Abl PPI inh 20 | Rin1 Abl conf 28 | GFP quencher inactive | GFP quench dose inactive
CCCCn1nc(C(=O)N(C)CC(=O)Nc2cccc(F)c2)c2ccccc2c1=O	none
Cc1cccc(N2C(=O)C(CC(=O)Nc3cccc(F)c3)N(CCc3ccncc3)C2=O)c1 (stereo not drawn)	Rin1-Abl PPI inh 5.3 | Rin1 Abl conf inactive | GFP quencher inactive
CCOC(=O)CCCCC(=O)c1[nH]c(=O)[nH]c1CSCCO	Rin1-Abl PPI inh 78 (no result: XiGFP reactiv) | Rin1 Abl conf 82 | GFP quencher inactive | GFP quench dose inactive
CC(=O)Nc1cccc(-c2ccnc3c2CC(C(=O)NCc2ccc(N(C)C)cc2)O3)c1 (stereo not drawn)	Rin1-Abl PPI inh 17 | Rin1 Abl conf 10 | GFP quencher inactive
O=C(Nc1ccccc1)N[C@@H]1CC[C@@H](CCNC(=O)c2ccccc2F)O[C@@H]1CO	none (no result: NadD block, Rin1-Abl PPI inh, ABHD5-PLIN5 inh, Rpn11 inh)
CCc1nnc(NC(=O)c2cccc(S(=O)(=O)N3CCN(c4ccccc4)CC3)c2)s1	none (no result: XiGFP reactiv)
O/N=C1\CCC\C1=C/c1ccco1	none (no result: XiGFP reactiv)
C[C@@H]1CN([C@H](C)CO)C(=O)c2cc(NC(=O)NC3CCCCC3)ccc2O[C@H]1CN(C)Cc1ccc(C(=O)O)cc1	none (no result: NadD block, Rin1-Abl PPI inh, ABHD5-PLIN5 inh, Rpn11 inh)
Cc1cccc(C)c1OCc1cc(C(=O)N2CCC[C@H]2C(N)=O)no1	none
CC(=O)N(C)C[C@H]1Oc2ccc(NC(=O)NC(C)C)cc2CC(=O)N(C)C[C@H]1C	none (no result: NadD block, Rin1-Abl PPI inh, ABHD5-PLIN5 inh, Rpn11 inh)
N=C1/C(=C\c2ccc(OC(=O)c3ccco3)cc2)C(=O)N=C2SC(N3CCCCC3)=NN12	none
Cc1ccc(-c2nn(-c3cccc(F)c3)cc2CN2CCN(c3ccccn3)CC2)o1	none
COc1ccc2c3c([nH]c2c1)[C@@H](CO)N(C(=O)CN1CCOCC1)CC31CCN(C(C)=O)CC1	none (no result: NadD block, Rin1-Abl PPI inh, ABHD5-PLIN5 inh, Rpn11 inh)
Oc1c(CN2CCCCC2)ccc2cccnc12	Rin1-Abl PPI inh 34.2 | Rin1 Abl conf inactive | GFP quencher inactive
C[C@H](CO)N1C[C@H](C)[C@@H](CN(C)C(=O)c2ccccn2)Oc2ncc(-c3ccccc3F)cc2C1=O	none (no result: NadD block, Rin1-Abl PPI inh, ABHD5-PLIN5 inh, Rpn11 inh)
Nc1ccc2nc(-c3ccc(Cl)cc3)[nH]c2c1	none
COCC(=O)OC1CCn2c1nc1c2C(=O)C(C)=C(NC(C)=O)C1=O (stereo not drawn)	Rin1-Abl PPI inh 18 | Rin1 Abl conf 16 | GFP quencher inactive
Cc1ccc(S(=O)(=O)N2CC[C@@H]3[C@H]2c2cc(C#Cc4ccc(F)cc4)ccc2N[C@@H]3CO)cc1	none (no result: NadD block, Rin1-Abl PPI inh, ABHD5-PLIN5 inh, Rpn11 inh)
CCn1c(SCC(=O)Nc2ccccc2)nc2nc3c(cc2c1=O)COC(C)(C)C3	none (no result: NadD block, Rin1-Abl PPI inh, ABHD5-PLIN5 inh, Rpn11 inh)
Cn1cc(/C=C/c2cc[n+](C)cc2)c2cc(F)ccc21	none (not shown: XiGFP reactiv, Rpn11 inh)
Cc1ccc(C(=O)Nc2ccc(O)cc2C(=O)O)cc1	Rin1-Abl PPI inh 11.1 (no result: XiGFP reactiv) | Rin1 Abl conf 12.7 | GFP quencher inactive
